Measurements: ChEMBL document CHEMBL1153438, “Synthesis and biological evaluation of novel conjugates of podophyllotoxin and 5-FU as antineoplastic agents” (Bioorg Med Chem, 2009)
Activity calls are given as the source filed them. No cut-off for these calls is given here.

Legend:
[1] = test system: K562; assay: Cytotoxicity against human K562 cells after 48 hrs by MTT assay; assay type: functional, cell-based; settings: K562, 48 h
How it was run: (§1)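 MTT assay in HL-60 and K562 leukemia cells. Cells were seeded at 6000–10,000 per well, then treated in triplicate with a concentration gradient for 48 h at 37 °C. IC50 was taken from the dose–response curve as the average of triplicates.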

[2] = test system: A549; assay: Cytotoxicity against human A549 cells after 72 hrs by SRB method; assay type: functional, cell-based; settings: A549, 72 h
How it was run: (§2)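 SRB assay in AGS and A549 solid tumour cells. Cells were seeded at 6000–10,000 per well, then exposed in triplicate to a concentration gradient for 72 h at 37 °C. IC50 was read from the dose–response curve as the average of triplicates.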

[3] = Octanol-water partition coefficient, log P of the compound; assay type: physicochemical
How it was run: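 Octanol–water partition coefficient; each reported P is the average of three measurements.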

[4] = test system: AGS; assay: Cytotoxicity against human AGS cells after 72 hrs by SRB method; assay type: functional, cell-based; how it was run: as §2
[5] = test system: HL-60; assay: Cytotoxicity against human HL60 cells after 48 hrs by MTT assay; assay type: functional, cell-based; settings: HL-60, 48 h; how it was run: as §1
[6] = test system: Plasma; assay: Metabolic stability in mouse plasma at 1 ug/ml after 2 hrs; assay type: ADME, cell-free
How it was run: (§3)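 Compound (100 µg/mL stock in acetonitrile, 1.0 mL) was added to 4.0 mL preincubated human plasma, mouse plasma or pH 7.4 phosphate buffer and held at 37 °C. Protein was precipitated with cold acetonitrile and the sample centrifuged. Supernatant was analysed by C18 HPLC with CH3CN/H2O 45:55 at 1.0 mL/min.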

[7] = Stability at pH 7.4 PBS at 1 ug/ml within 8 hrs; assay type: physicochemical; settings: buffer, pH 7.4, 8 h; how it was run: as §3
[8] = Stability at pH 7.4 PBS at 1 ug/ml after 8 hrs; assay type: physicochemical; settings: buffer, pH 7.4, 8 h; how it was run: as §3
[9] = test system: Calf thymus DNA; assay: Binding affinity to calf thymus DNA after 24 hrs by circular dichroism; assay type: nucleic-acid assay; settings: Bos taurus
How it was run: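 CT DNA dissolved and annealed in 10 mM PBS pH 7.2, then mixed with compound at 0, 10, 20 or 50 µg/mL. Mixtures were incubated 24 h at 37 °C in the dark. CD spectra were recorded from 200–320 nm in 1 cm quartz cells, with compound-only solutions in PBS as blanks.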

[10] = test system: Plasma; assay: Metabolic stability in human plasma at 1 ug/ml within 24 hrs; assay type: ADME, cell-free; how it was run: as §3

SMILES	IC50 [1]	IC50 [2]	logP [3]	IC50 [4]	IC50 [5]	Stability [6]	Stability [7]	Stability [8]	Activity [9]	Stability [10]
COc1cc([C@@H]2c3cc4c(cc3[C@@H](N[C@@H](Cc3ccccc3)C(=O)OCCCCn3cc(F)c(=O)[nH]c3=O)[C@H]3COC(=O)[C@H]23)OCO4)cc(OC)c1O	9.2 µM	0.3 µM	0.43	23.7 µM	0.42 µM	–	–	–	–	–
COc1cc([C@@H]2c3cc4c(cc3[C@@H](N[C@@H](CCSC)C(=O)OCCCn3cc(F)c(=O)[nH]c3=O)[C@H]3COC(=O)[C@H]23)OCO4)cc(OC)c1O	8.8 µM	0.29 µM	0.23	24.8 µM	0.99 µM	–	–	–	–	–
O=c1[nH]cc(F)c(=O)[nH]1 [FLUOROURACIL]	> 100 µM	–	–	> 100 µM	–	–	–	–	–	–
COc1cc([C@@H]2c3cc4c(cc3[C@@H](N[C@@H](Cc3ccc(O)cc3)C(=O)OCCCn3cc(F)c(=O)[nH]c3=O)[C@H]3COC(=O)[C@H]23)OCO4)cc(OC)c1O	28.6 µM	21.7 µM	0.07	115 µM	26.6 µM	–	–	–	–	–
COc1cc([C@@H]2c3cc4c(cc3[C@@H](N[C@H](C(=O)OCCCn3cc(F)c(=O)[nH]c3=O)[C@@H](C)O)[C@H]3COC(=O)[C@H]23)OCO4)cc(OC)c1O	30.8 µM	6.95 µM	-0.12	141 µM	23.2 µM	–	–	–	–	–
COc1cc([C@@H]2c3cc4c(cc3[C@@H](N[C@@H](CC(C)C)C(=O)OCCCCCn3cc(F)c(=O)[nH]c3=O)[C@H]3COC(=O)[C@H]23)OCO4)cc(OC)c1O	6 µM	0.53 µM	0.51	23.5 µM	0.31 µM	–	–	–	–	–
COc1cc([C@@H]2c3cc4c(cc3[C@@H](N[C@@H](CC(C)C)C(=O)OCCCn3cc(F)c(=O)[nH]c3=O)[C@H]3COC(=O)[C@H]23)OCO4)cc(OC)c1O	9.5 µM	0.01 µM	0.33	59.2 µM	0.13 µM	–	–	–	–	–
COc1cc([C@@H]2c3cc4c(cc3[C@@H](N[C@@H](Cc3ccccc3)C(=O)OCCCCCn3cc(F)c(=O)[nH]c3=O)[C@H]3COC(=O)[C@H]23)OCO4)cc(OC)c1O	13.2 µM	< 0.01 µM	0.29	38.8 µM	0.04 µM	Unstable	Stable	Unstable	Active	Stable
COc1cc([C@@H]2c3cc4c(cc3[C@@H](N[C@@H](CC(C)C)C(=O)OCCCCn3cc(F)c(=O)[nH]c3=O)[C@H]3COC(=O)[C@H]23)OCO4)cc(OC)c1O	5.3 µM	< 0.01 µM	0.35	34.5 µM	0.73 µM	–	–	–	–	–
COc1cc([C@@H]2c3cc4c(cc3[C@@H](N[C@H](C(=O)OCCCn3cc(F)c(=O)[nH]c3=O)C(C)C)[C@H]3COC(=O)[C@H]23)OCO4)cc(OC)c1O	13.5 µM	1.92 µM	0.34	62.5 µM	5.8 µM	–	–	–	–	–
COc1cc([C@@H]2c3cc4c(cc3[C@H](O)[C@H]3COC(=O)[C@H]23)OCO4)cc(OC)c1OC [PODOFILOX]	> 100 µM	7.38 µM	0.69	50.8 µM	2.75 µM	–	–	–	–	–
CC[C@H](C)[C@H](N[C@@H]1c2cc3c(cc2[C@@H](c2cc(OC)c(O)c(OC)c2)[C@H]2C(=O)OC[C@@H]21)OCO3)C(=O)OCCCn1cc(F)c(=O)[nH]c1=O	5.1 µM	0.18 µM	0.59	56.2 µM	0.24 µM	–	–	–	–	–
COc1cc([C@@H]2c3cc4c(cc3[C@@H](N[C@@H](C)C(=O)OCCCn3cc(F)c(=O)[nH]c3=O)[C@H]3COC(=O)[C@H]23)OCO4)cc(OC)c1O	19.5 µM	2.59 µM	-0.07	40.4 µM	22.3 µM	–	–	–	–	–
COc1cc([C@@H]2c3cc4c(cc3[C@@H](N[C@@H](Cc3ccccc3)C(=O)OCCCn3cc(F)c(=O)[nH]c3=O)[C@H]3COC(=O)[C@H]23)OCO4)cc(OC)c1O	5.8 µM	0.48 µM	0.65	23.6 µM	0.31 µM	–	–	–	–	–
